Assay results as given in PubChem BioAssay AID1381 (University of Pittsburgh Molecular Library Screening Center, 2008).
The campaign covered roughly 220,000 compounds. About 1,000 (0.45%) were called active.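 Rule for the calls: active = plate z-score of nuclear minus cytoplasmic receptor signal below a set negative limit, without overly bright fluorescence or cell loss (cut at about -3.5 in these data, passing the limit was not always enough); inactive = the rest, inconclusive results apart.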 Many of the other results were omitted from the sample, so actives are more common in it than they were.

Assay: inhibitors of GR-EGFP nuclear translocation, primary screen, dynein cargo transport inhibitor project, imaging, high-content, 3617.4 mouse cells (AID 1381)
Conditions: stimulated with dexamethasone, 1 µM
Outline: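 Also added – dexamethasone, 1.0 µM final · Buffer or medium – tet-free, stripped-serum medium · Schedule – induction 48 h, compound 1 h, agonist 30 min · Detection – formaldehyde fixation, Hoechst nuclear stain, 10x automated fluorescence imaging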

[1] = measured here: cell count per field, at 20 µM
[2] = measured here: cytoplasmic GR-EGFP intensity, at 20 µM, stronger effect = higher value
[3] = measured here: nuclear GR-EGFP intensity, at 20 µM, stronger effect = lower value
[4] = measured here: cell count per field, at 50 µM
[5] = measured here: cytoplasmic GR-EGFP intensity, at 50 µM, stronger effect = higher value
[6] = measured here: nuclear GR-EGFP intensity, at 50 µM, stronger effect = lower value

Structure (SMILES) | z-score (at 20 µM, stronger effect = lower value) | z-score [1] | z-score [2] | z-score [3] | z-score (at 50 µM, stronger effect = lower value) | z-score [4] | z-score [5] | z-score [6]
CCN(Cc1nc2ccccc2c(=O)[nH]1)Cc1cc(=O)oc2cc(C)c(C)cc12 | – | – | – | – | 0.712 (inactive) | 0.798 | -0.276 | -0.426
O=C(Nc1ccc(F)cc1)c1cccnc1N1CCOCC1 | – | – | – | – | 0.0462 (inactive) | 1.37 | -0.00933 | 0.174
CCOC(=O)c1cc2c(ccn2C)n1CC(=O)N1CCC(C)CC1 | – | – | – | – | -0.704 (inactive) | 0.841 | -0.262 | -1.05
COCCN(Cc1nc(-c2ccc(C(F)(F)F)cc2)no1)C(C)C | -0.214 (inactive) | 0.527 | -0.267 | 0.0742 | – | – | – | –
OCC(CO)(CO)NCc1ccc(-c2ccccc2)cc1 | -0.998 (inactive) | 0.791 | -0.231 | -0.299 | – | – | – | –
NS(=O)(=O)c1ccc(CCNC(=O)NC2CCCCC2)cc1 | 0.431 (inactive) | 0.299 | -0.269 | 0.126 | – | – | – | –
COc1cc2c(cc1OC)C(C(C)C)=NC(C)(C)C2 | – | – | – | – | 1.53 (inactive) | -0.94 | -0.084 | 1.55
Cc1ccc(/C=N/NC(=S)NC2CCCCC2)o1 | -0.738 (inactive) | -0.0991 | -0.777 | -0.608 | – | – | – | –
CCOC(=O)c1cnc2[nH]c3ccccc3n2c1=O | -0.506 (inactive) | -0.246 | 0.0235 | -0.197 | – | – | – | –
Cc1nc(-c2nnc(SCC(=O)Nc3cc(C(F)(F)F)cc(C(F)(F)F)c3)n2C)cs1 | 0.49 (inactive) | -0.365 | -0.261 | 0.826 | – | – | – | –
Cc1cc(C)c(C#N)c(SCc2[nH]nc3c2C(c2ccccc2)C(C#N)=C(N)O3)n1 (stereo unspecified) | -0.933 (inactive) | 1.23 | -0.0183 | -0.255 | – | – | – | –
COc1ccc(-c2csc3nc(-c4ccccc4F)oc(=O)c23)cc1OC | -3.75 (active) | -0.574 | 0.603 | -1.45 | – | – | – | –
O=C(NCCCN1CCOCC1)c1ccc([N+](=O)[O-])cc1[N+](=O)[O-] | -0.163 (inactive) | 0.317 | -0.243 | 0.0502 | – | – | – | –
CSCCC(NC(=O)COc1ccccc1)C(=O)Nc1ccc(C)cc1 (stereo unspecified) | 0.137 (inactive) | 0.845 | 0.202 | 0.24 | – | – | – | –
O=c1[nH][nH]c(=O)c2cc(N3CCCC3)ccc12 | -0.37 (inactive) | 0.302 | -0.256 | 0.0156 | – | – | – | –
O=C(Nc1ccc(N2CCOCC2)cc1)c1ccc2c(c1)OCO2 | 1.56 (inactive) | -0.797 | -0.257 | 0.727 | – | – | – | –
CC(C)Sc1nnc([C@H](Cc2ccccc2)NC(=O)OC(C)(C)C)o1 | -1.61 (inactive) | 1.71 | 0.279 | -0.731 | – | – | – | –

Structure (SMILES) | z-score (at 20 µM, stronger effect = lower value) | z-score [1] | z-score [2] | z-score [3] | z-score (at 50 µM, stronger effect = lower value) | z-score [4] | z-score [5] | z-score [6]
COc1ccc(NC(=O)CN(Cc2ccccc2)S(C)(=O)=O)cc1OC | 0.347 (inactive) | -0.496 | 0.00823 | 0.254 | – | – | – | –
O=C(/C=C/c1cccs1)c1cc(Cl)ccc1OC(=O)N1CCOCC1 | -4.66 (active) | 0.865 | 0.34 | -2.08 | – | – | – | –
C/C(CC(=O)Nc1cccc(C(F)(F)F)c1)=N\NC(=O)C(=O)NCC(C)C | -0.981 (inactive) | 0.594 | -0.237 | -0.369 | – | – | – | –
CC(=O)NC1(c2ccc(F)cc2)CCN(C(=O)c2c(F)cccc2F)CC1 | -0.575 (inactive) | 1.07 | -0.235 | -0.241 | – | – | – | –
CC(=O)Nc1ccc(S(=O)(=O)NCC(=O)OCc2cc(=O)oc3ccc4ccccc4c23)cc1 | 0.304 (inactive) | -0.781 | -0.141 | -0.169 | – | – | – | –
O=C(Nn1c(SCc2ccc([N+](=O)[O-])cc2)nc2ccccc2c1=O)c1ccc(F)cc1 | -0.621 (inactive) | 3.84 | -0.327 | -0.596 | – | – | – | –
CCC(=O)Nc1cccc(C2=NOC3(C2)C[C@@H](C(N)=O)N(C(=O)c2cc([N+](=O)[O-])cc([N+](=O)[O-])c2C)C3)c1 (stereo partly specified) | -0.341 (inactive) | -0.348 | -0.641 | 0.119 | – | – | – | –
Cc1[nH]c2ccccc2c1C(=O)COC(=O)c1c(-c2ccccc2)noc1C | -0.58 (inactive) | 0.403 | -0.281 | -0.747 | – | – | – | –
COc1ccc(C(CCN(Cc2ccc(OC)c(OC)c2)C(=O)CCl)c2ccccc2)cc1 (stereo unspecified) | -5.18 (active) | -0.271 | 0.893 | -2.94 | – | – | – | –
COc1cc2c(cc1OC)C(Nc1ccc(S(N)(=O)=O)cc1)=NC(C)(C)C2 | 0.371 (inactive) | 0.476 | -0.265 | 0.242 | – | – | – | –
CCn1c(SCc2cc(=O)n3ccsc3n2)nc2ccccc21 | -0.0624 (inactive) | -0.534 | -0.319 | 0.783 | – | – | – | –
N#Cc1cccc(NC(=O)COC(=O)c2ccccc2C(=O)c2ccc(Cl)c([N+](=O)[O-])c2)c1 | -0.407 (inactive) | 0.615 | -0.326 | -0.496 | – | – | – | –
COc1ccc(-c2noc(-c3cccc(OC)c3OC)n2)cc1OC | 1.03 (inactive) | -0.605 | -0.0658 | 0.927 | – | – | – | –
O=[N+]([O-])c1cc(S(=O)(=O)CCCN2CCOCC2)ccc1F | -4.25 (active) | 0.317 | 1.15 | -2.3 | – | – | – | –
O=c1[nH]c2ccccc2n2c(-c3ccccc3)nnc12 | – | – | – | – | -4.53 (active) | 0.378 | 0.89 | -2.64
O=C(CC(NC(=O)c1ccccc1)c1ccccc1)Nc1ccc(F)c(F)c1 (stereo unspecified) | -0.729 (inactive) | 0.477 | -0.215 | -0.567 | – | – | – | –
CCN(CC)C(=O)CSC1c2ccccc2C(=O)N1c1ccccc1 (stereo unspecified) | 2.73 (inactive) | -1.62 | -0.173 | 0.99 | – | – | – | –
